Results reported in PubChem BioAssay AID488782 (The Scripps Research Institute Molecular Screening Center, 2010).
Calls of active or inactive are those of the source.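 How the source made its calls: active means concentration giving half-maximal inhibition of the luciferase signal, from the fitted curve, at 5 µM or lower; inactive means half-inhibition concentration above 5 µM.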

Target: Nuclear receptor subfamily 5 group A member 2 (Homo sapiens) (UniProt O00482)
Assay: LRH1 inhibitors, concentration-response, dose response, cell-based, HEK293T, Cyp19 aromatase-luciferase, luminescence, powder samples (AID 488782)
Details: HEK293T LRH1 Cyp19-luciferase reporter, 20 h
Method in brief: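 Assay system: HEK293T cells carrying LRH1 plus Cyp19-luciferase reporter. Signal: luciferase luminescence. Times: bulk transfection 24 h before replating, compound exposure 20 h. Replicates: each concentration tested in triplicate.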

Sequence of Nuclear receptor subfamily 5 group A member 2 (Homo sapiens) (O00482 whole entry, looked up): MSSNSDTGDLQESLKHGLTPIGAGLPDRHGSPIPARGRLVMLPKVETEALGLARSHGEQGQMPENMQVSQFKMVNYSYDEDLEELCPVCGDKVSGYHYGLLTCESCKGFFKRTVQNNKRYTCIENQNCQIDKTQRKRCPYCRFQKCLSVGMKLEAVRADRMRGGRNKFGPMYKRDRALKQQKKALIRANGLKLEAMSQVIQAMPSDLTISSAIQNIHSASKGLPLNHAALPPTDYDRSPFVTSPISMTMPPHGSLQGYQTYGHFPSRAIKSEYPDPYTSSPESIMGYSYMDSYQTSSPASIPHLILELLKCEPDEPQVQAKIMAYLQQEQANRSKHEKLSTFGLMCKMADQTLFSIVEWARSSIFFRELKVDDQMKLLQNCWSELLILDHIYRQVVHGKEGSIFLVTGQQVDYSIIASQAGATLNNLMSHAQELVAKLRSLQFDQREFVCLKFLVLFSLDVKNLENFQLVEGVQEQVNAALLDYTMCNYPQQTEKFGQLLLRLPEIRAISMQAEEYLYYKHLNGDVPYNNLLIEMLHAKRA

Row | SMILES | IC50 | fold change, lower = inhibition (at 10 µM (top of the series))
1 | O=c1cc(N2CCN(c3cccc(C(F)(F)F)c3)CC2)[nH]c(=O)n1C1CCCCC1 | 320 nM | 
2 | O=c1cc(N2CCN(c3nc(-c4ccccc4)ns3)CC2)[nH]c(=O)n1C1CCCCC1 | 4800 nM | 
3 | O=c1cc(N2CCN(c3cccc(Cl)n3)CC2)[nH]c(=O)n1C1CCCCC1 | 538 nM | 
4 | Cn1c(=O)cc(N2CCN(c3cccc(Cl)c3)CC2)[nH]c1=O | 1100 nM | 
5 | O=c1cc(N2CCN(Cc3ccc(Cl)cc3)CC2)[nH]c(=O)n1C1CCCCC1 |  | inactive
6 | CCn1c(=O)cc(N2CCN(c3cccc(Cl)c3)CC2)[nH]c1=O | 4200 nM | 
7 | CCn1c(=O)cc(N2CCN(c3cccc(C(F)(F)F)c3)CC2)[nH]c1=O | 1000 nM | 
8 | O=c1cc(N2CCN(c3cccc(Cl)c3)CC2)[nH]c(=O)n1C1CCCCC1 | 3700 nM | 
9 | O=c1cc(N2CCN(c3cccc(Cl)c3Cl)CC2)[nH]c(=O)n1C1CCCCC1 | 430 nM | 
10 | CC(C)Cn1c(=O)cc(N2CCN(c3cccc(C(F)(F)F)c3)CC2)[nH]c1=O | 110 nM | 
11 | C=CCn1c(=O)cc(N2CCN(c3cccc(C(F)(F)F)c3)CC2)[nH]c1=O | 570 nM | 
12 | O=c1cc(N2CCN(c3ccnc4cc(Cl)ccc34)CC2)[nH]c(=O)n1C1CCCCC1 | 4000 nM | 
13 | O=c1cc(N2CCN(c3ccccc3)CC2)[nH]c(=O)n1C1CCCCC1 | 2600 nM | 
14 | O=c1cc(N2CCN(C3CCCCC3)CC2)[nH]c(=O)n1C1CCCCC1 | 921 nM | 
